Results on three compounds are retold here after ChEMBL document CHEMBL4145471, “New 1,5 and 2,5-disubstituted tetrazoles-dependent activity towards surface barrier of Candida albicans” (Eur J Med Chem, 2018).

Data set [1] concerns Candida albicans. The experiment in a line: Antifungal activity against Candida albicans ATCC 90028 assessed as inhibition of metabolic activity at 10 ug/ml after 48 hrs in presence of 20 ug/ml fluconazol by XTT assay relative to control. It is filed as functional. Particulars: values are per cent of control. The procedure, abridged: (§1)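 Checkerboard against strain ATCC 90028, inoculum per M27-A3: fluconazole 80-1.25 µg/mL on one axis, tetrazole 80-1.25 µg/mL on the other. Plates at 35°C for 48 h, then XTT metabolic reduction read at 475 nm (660 nm reference). Activity is the drop in mean absorbance against untreated growth control. FICs and their summed FIC index are taken at 50% reduction in metabolic activity.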

The test system of data set [2] is Candida albicans. The experiment in a line: Synergistic antifungal activity against Candida albicans ATCC 90028 at 1.25 ug/ml after 48 hrs in presence of 20 ug/ml fluconazol by checkerboard assay relative to control. It counts as functional. Summed up: (§2)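 Checkerboard per M27-A3 against ATCC 90028: fluconazole at 80–1.25 µg/mL horizontally and partner compound at 80–1.25 µg/mL vertically, 100 µL yeast inoculum per well, 35°C for 48 h. After 48 h, metabolic activity was measured by XTT reduction at 475 nm (660 nm reference) relative to untreated growth control. FIC index is the sum of the FICs; <1 was defined as synergism and >1 as antagonism.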

In data set [3] the test system is Candida albicans. Kind of data set: Antifungal activity against Candida albicans ATCC 90028 assessed as metabolic activity at 1.25 ug/ml after 48 hrs in presence of 1.25 ug/ml fluconazol by XTT assay relative to control. Particulars: ATCC 90028, 48 h. On the technique in general: Tetrazolium assays rely on reduction of a dye to a coloured formazan, in cell work by metabolically active cells.

The subject of data set [4] is Candida albicans. The experiment in a line: Synergistic antifungal activity against Candida albicans ATCC 90028 at 10 ug/ml after 48 hrs in presence of 20 ug/ml fluconazol by checkerboard assay relative to control. It counts as functional. Summed up:
as §2

Data set [5] has as its system Candida albicans. Kind of data set: Antifungal activity against Candida albicans ATCC 90028 assessed as metabolic activity at 20 ug/ml after 48 hrs in presence of 5 ug/ml fluconazol by XTT assay relative to control.
Data set [6] deals with Candida albicans. Kind of data set: Antifungal activity against Candida albicans ATCC 90028 after 48 hrs in presence of fluconazol by XTT assay. It is filed as functional. Particulars: ATCC 90028, 48 h. Summed up:
as §1

Data set [7] concerns Candida albicans. Kind of data set: Antifungal activity against Candida albicans ATCC 90028 assessed as inhibition of metabolic activity at 2.5 ug/ml after 48 hrs in presence of 10 ug/ml fluconazol by XTT assay relative to control. It is filed as functional. Particulars: values are per cent of control. The procedure, abridged:
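C. albicans ATCC 90028 in checkerboard: fluconazole serial dilutions (80-1.25 µg/mL) crossed with tetrazole (80-1.25 µg/mL final), M27-A3 inoculum in RPMI 1640, 35°C for 48 h. Metabolic activity measured by XTT reduction, read at 475 nm (660 nm reference). Activity expressed relative to untreated growth control absorbance.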

For data set [8], the system named is Caco-2. The experiment in a line: Cytotoxicity against human Caco2 cells assessed as reduction in cell viability at 0.0313 ug/ml after 18 hrs by XTT assay ralative to control. It counts as cell-based. Particulars: caco-2, 18 h. Summed up: (§3)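 Caco-2 cells were exposed to compound at 256, 16 or 0.0313 µg/mL for 18 h, then given XTT reagent for 4–6 h. Absorbance was read at 475 nm with a 660 nm reference, and viability and toxicity were expressed as %. CC50 was taken as the concentration giving 50% viability loss. Means ± SD of three independent experiments, samples in duplicate.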

Data set [9] concerns Candida albicans. Kind of data set: Synergistic antifungal activity against Candida albicans ATCC 90028 at 5 ug/ml after 48 hrs in presence of 20 ug/ml fluconazol by checkerboard assay relative to control. It is filed as functional. Summed up:
(§4)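 Checkerboard in C. albicans ATCC 90028, inoculum prepared per CLSI M27-A3 in RPMI. Fluconazole serially diluted 80-1.25 µg/mL across the plate against the partner compound at 80-1.25 µg/mL final. Incubated 48 h at 35°C. Metabolic activity read by XTT reduction at 475 nm (660 nm reference), given as % of the untreated growth control.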

In data set [10] the test system is Candida albicans. Kind of data set: Antifungal activity against Candida albicans ATCC 90028 assessed as inhibition of metabolic activity at 5 ug/ml after 48 hrs in presence of 1.25 ug/ml fluconazol by XTT assay relative to control. Particulars: values are per cent of control. It counts as functional. Summed up: as §1
The test system of data set [11] is Candida albicans. The experiment in a line: Synergistic antifungal activity against Candida albicans ATCC 90028 at 1.25 ug/ml after 48 hrs in presence of 40 ug/ml fluconazol by checkerboard assay relative to control. It counts as functional. Summed up:
as §2

For data set [12], the system named is Candida albicans. The experiment in a line: Synergistic antifungal activity against Candida albicans ATCC 90028 at 2.5 ug/ml after 48 hrs in presence of 40 ug/ml fluconazol by checkerboard assay relative to control. It counts as functional. The procedure, abridged:
(§5)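 Checkerboard microdilution (M27-A3) on C. albicans ATCC 90028 in RPMI 1640: fluconazole (80-1.25 µg/mL) crossed with tetrazole (80-1.25 µg/mL final), incubated at 35°C for 48 h. Growth by OD405 at 18 and 48 h, endpoint taken as 100% inhibition. FIC index = sum of the two agents' FICs; <1 synergism, >1 antagonism.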

The subject of data set [13] is Candida albicans. The experiment in a line: Synergistic antifungal activity against Candida albicans ATCC 90028 at 80 ug/ml after 48 hrs in presence of 1.25 ug/ml fluconazol by checkerboard assay relative to control. It counts as functional. Summed up:
as §4

For data set [14], the system named is Candida albicans. Kind of data set: Synergistic antifungal activity against Candida albicans ATCC 90028 at 10 ug/ml after 48 hrs in presence of 40 ug/ml fluconazol by checkerboard assay relative to control. It counts as functional. The procedure, abridged: as §2
Data set [15] relates to Candida albicans. The experiment in a line: Synergistic antifungal activity against Candida albicans ATCC 90028 at 1.25 ug/ml after 48 hrs in presence of 1.25 ug/ml fluconazol by checkerboard assay relative to control. It is filed as functional. Particulars: ATCC 90028, 48 h, read-out: GI. Summed up:
as §2

The test system of data set [16] is Candida albicans. The experiment in a line: Synergistic antifungal activity against Candida albicans ATCC 90028 at 80 ug/ml after 48 hrs in presence of 20 ug/ml fluconazol by checkerboard assay relative to control. It counts as functional. The procedure, abridged:
as §4

The subject of data set [17] is Caco-2. The experiment in a line: Cytotoxicity against human Caco2 cells assessed as reduction in cell viability at 16 ug/ml after 18 hrs by XTT assay ralative to control. It is filed as cell-based. Particulars: caco-2, 18 h. The procedure, abridged: as §3
The subject of data set [18] is Candida albicans. Kind of data set: Synergistic antifungal activity against Candida albicans ATCC 90028 at 5 ug/ml after 48 hrs in presence of 2.5 ug/ml fluconazol by checkerboard assay relative to control. It counts as functional. The procedure, abridged: as §5
In data set [19] the test system is Candida albicans. The experiment in a line: Antifungal activity against Candida albicans ATCC 90028 after 48 hrs assessed as fluconazol MIC by XTT assay. It counts as functional. Particulars: ATCC 90028, 48 h. The procedure, abridged:
as §1

Data set [20] has as its system Candida albicans. Kind of data set: Antifungal activity against Candida albicans ATCC 90028 at 4 ug/ml after 48 hrs relative to control. It counts as functional. The procedure, abridged: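 Planktonic broth microdilution per M27-A3 in MOPS-buffered RPMI 1640 (pH 7.0), final inoculum 1.8×10^3 cells/mL, compounds 0.0313–16 µg/mL from 1600 µg/mL stocks in ethanol or DMSO. Incubated at 35°C without agitation; OD405 read at 18 and 48 h. % inhibition was derived from test, sterility (no inoculum) and solvent growth-control wells. Amphotericin B at 0.5 µg/mL served as the 100% control.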

The test system of data set [21] is Candida albicans. The experiment in a line: Synergistic antifungal activity against Candida albicans ATCC 90028 at 10 ug/ml after 48 hrs in presence of 80 ug/ml fluconazol by checkerboard assay relative to control. It is filed as functional. The procedure, abridged: as §4

In general, residual activity refers to the signal under treatment as a percentage of the control signal. The MIC is the least concentration at which growth counts as inhibited. For `CCOC(=O)CCn1nnc(-c2ccccc2)n1`, the residual activity was 70.81% with Candida albicans [1], 71.01% in the data set with Candida albicans [7] and 88.02% in the data set with Candida albicans [10]. The “growth inhibition (GI)” value came to 99.65% in the data set on Candida albicans [2]; 99.46% in the data set on Candida albicans [4]; 99.58% in the data set on Candida albicans [9]; 99.46% in the data set with Candida albicans [11]; 99.46% with Candida albicans [12]; 99.97% in the data set on Candida albicans [13]. In addition, the “growth inhibition (GI)” value in the data set with Candida albicans [14] came out at 99.34%; in the data set with Candida albicans [16], 99.59%; in the data set on Candida albicans [18] it was 99.77%; in the data set on Candida albicans [21], 99.49%. Besides, in the data set with Candida albicans [3], the metabolic activity at 1.25 µg/mL turned out to be 87%. The Metabolic activity in the data set with Candida albicans [5] is 100%. In addition, the MIC with Candida albicans [6] was determined as 80 µg/mL; in the data set on Candida albicans [19], 1.25 µg/mL. Further, the results for the Activity in the data set with Caco-2 [8], in the data set with Caco-2 [17] and in the data set on Candida albicans [20] were 0%, 50.46% and 99.68%, respectively. For the same compound, in the data set with Candida albicans [15], the inhibition of growth at 1.25 µg/mL turned out to be 99.8%.

For `Cc1ccc(-c2nnn(CCCN3CCOCC3)n2)cc1`, the values for the residual activity with Candida albicans [1], in the data set with Candida albicans [7] and with Candida albicans [10] were 93.01%, 85.87% and 100%, respectively. Moreover, the “growth inhibition (GI)” value was found to be 99.46% with Candida albicans [2]; 98.99% with Candida albicans [4]; 99.16% in the data set on Candida albicans [9]; 99.36% in the data set with Candida albicans [11]; 98.91% with Candida albicans [12]; 98.77% in the data set with Candida albicans [13]. Besides, the “growth inhibition (GI)” value was 98.78% with Candida albicans [14], 99.71% in the data set with Candida albicans [16], 98.9% in the data set with Candida albicans [18] and 99.21% in the data set on Candida albicans [21]. In the data set on Candida albicans [3], the metabolic activity at 1.25 µg/mL worked out at 74.3%. Also, the Metabolic activity in the data set with Candida albicans [5] is 100%. The MIC with Candida albicans [6] was 20 µg/mL; in the data set with Candida albicans [19], 10 µg/mL. Moreover, the Activity is listed as 18.76% with Caco-2 [8], 27.73% in the data set on Caco-2 [17] and 99.45% in the data set with Candida albicans [20]. Also, the inhibition of growth at 1.25 µg/mL in the data set on Candida albicans [15] came to 99%.

For `ClCCCn1nnnc1-c1ccccc1Cl`, the figures for the residual activity in the data set with Candida albicans [1], with Candida albicans [7] and with Candida albicans [10] were 87.4%, 64.55% and 79.99%, respectively. In addition, the “growth inhibition (GI)” value in the data set with Candida albicans [2] turned out to be 99.58%; with Candida albicans [4] it was 99.61%; in the data set on Candida albicans [9], 99.67%; with Candida albicans [11], 99.16%; with Candida albicans [12], 99.32%; in the data set on Candida albicans [13], 100%. The “growth inhibition (GI)” value in the data set on Candida albicans [14] is given as 99.29%; in the data set with Candida albicans [16], 99.74%; in the data set with Candida albicans [18], 99.14%; in the data set with Candida albicans [21], 99.43%. Also, the metabolic activity at 1.25 µg/mL with Candida albicans [3] stood at 86.4%. Besides, the Metabolic activity in the data set with Candida albicans [5] worked out at 99.55%. Also, the MIC with Candida albicans [6] turned out to be 80 µg/mL; in the data set on Candida albicans [19], 1.25 µg/mL. Besides, the values for the Activity in the data set with Caco-2 [8], in the data set on Caco-2 [17] and in the data set on Candida albicans [20] were 0%, 25.49% and 99.41%, respectively. Moreover, in the data set with Candida albicans [15], the inhibition of growth at 1.25 µg/mL was found to be 99.7%.
